This passage reports inhibition, CC50 and EC50 results from ChEMBL document CHEMBL1127691, “Discovery, synthesis, and bioactivity of bis(heteroaryl)piperazines. 1. A novel class of non-nucleoside HIV-1 reverse transcriptase inhibitors” (J Med Chem, 1994).

Assay [1] concerns the target Human immunodeficiency virus type 1 reverse transcriptase (Human immunodeficiency virus 1) (UniProt Q72547). The experiment in a line: In vitro inhibitory activity against HIV-1 reverse transcriptase at 100 uM. In outline: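 Recombinant HIV-1 RT (p51/p66 heterodimer, 90–95% pure, 0.0274 μM) with poly(rA) 10 μg/mL and (dT)10 primer 5 μg/mL; 8 μM α-35S-dTTP, 50 mM Tris-HCl pH 8.3, 10 mM MgCl2, 60 mM NaCl, 20 mM DTT, 0.05% NP-40. 37 °C, 15 min; TCA-precipitated label counted on filters. Percent inhibition at 100 μM, mean of at least two determinations.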

A short description of assay [2]: Tested for the drug concentration required to decrease […] infected human peripheral blood mononuclear cell viability compared to uninfected controls. Type of assay: functional. The essentials:
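Uninfected and HIV-1 D34-infected PBMC at 37 °C, 5% CO2. Viability taken from mitogen-stimulated cell proliferation. CC50 is the concentration lowering viability relative to uninfected controls; mostly estimated.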

For assay [3], the system named is Human immunodeficiency virus 1. The experiment in a line: Effective antiviral dose required to block the spread of HIV-1D34 infection in human peripheral blood mononuclear cells. Type of assay: functional. Particulars: read-out: ED50 (the source's name). The essentials:
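PBMC (1 × 10^6 cells) infected with HIV-1 D34 inoculum containing 1 ng p24, cultured at 37 °C in 5% CO2. Replication read as supernatant p24 at day 4. ED50 = 50% effective antiviral dose, estimated in some cases.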

Bounds are passed on as bounds.

`O=C(c1cc2ccccc2[nH]1)N1CCN(c2ncccc2[N+](=O)[O-])CC1` registered an inhibition in assay [1] of 5%.

`COc1ccc(N2CCN(C(=O)c3cc4ccccc4[nH]3)CC2)c(OC)c1` gave an inhibition in assay [1] of 7%.

In assay [2], `O=C(c1cc2ccccc2[nH]1)N1CCN(c2ncccc2NCC(F)(F)F)CC1` gave a CC50 above 10 µM. Moreover, the EC50 in assay [3] is 1 µM. This compound also gave an inhibition in assay [1] of 40%.

In assay [2], `CCNc1cccnc1N1CCN(C(=O)c2ccc[nH]2)CC1` registered a CC50 above 100 µM. Also, in assay [3], the EC50 was above 1 µM. Moreover, the inhibition in assay [1] worked out at 87%.

In assay [2], `CCNc1ccccc1N1CCN(C(=O)c2cc3ccccc3[nH]2)CC1` came in with a 50% cytotoxic concentration (CC50) above 100 µM. Besides, in assay [3], the EC50 worked out at 1 µM. The same compound returned an inhibition in assay [1] of 78%.

Take `CC(C)C(=O)c1cccnc1N1CCN(C(=O)c2cc3ccccc3[nH]2)CC1`: the inhibition in assay [1] was 26%.

As for `CCNc1cccnc1N1CCN(C(=O)c2cc3ccccc3oc2=O)CC1`, the inhibition in assay [1] was determined as 16%.

As to `CCOc1ccccc1N1CCN(C(=O)c2cc(C)c(OC)c(C)c2)CC1`, the CC50 in assay [2] is below 10 µM. Further, the EC50 in assay [3] is above 1 µM. Moreover, in assay [1], the inhibition amounted to 0%.

In the case of `CCNc1cccnc1N1CCN(C(=O)c2cnc3ccccc3c2)CC1`, the inhibition in assay [1] was 14%.

`CCNc1cccnc1N1CCN(C(=O)c2nc3ccccc3o2)CC1`: the inhibition in assay [1] came out at 0%.

With `COc1ccccc1N1CCN(C(=O)c2cc3ccccc3[nH]2)CC1`, the inhibition in assay [1] was 33%.

Turning to `CC(C)Nc1ccc(F)cc1N1CCN(C(=O)c2cc3ccccc3[nH]2)CC1`, the CC50 in assay [2] is above 100 µM. The EC50 in assay [3] worked out at 0.1 µM. The compound further came in with an inhibition in assay [1] of 77%.

For the compound `CCNc1cccnc1N1CCN(C(=O)c2ccc3ccccc3n2)CC1`, in assay [1], the inhibition turned out to be 0%.

On to `O=C(c1cc2ccccc2[nH]1)N1CCN(c2ncccc2NCc2ccccc2)CC1`, for which, in assay [1], the inhibition is 14%.

Consider `CCNc1cccnc1N1CCN(C(=O)c2ccc3ccccc3c2)CC1`, for which the cytotoxic concentration (CC50) in assay [2] is above 10 µM. For the same compound, the EC50 in assay [3] was 10 µM. The compound also had an inhibition in assay [1] of 74%.

Regarding `CCc1ccccc1N1CCN(C(=O)c2cc3ccccc3[nH]2)CC1`, the inhibition in assay [1] came to 0%.

As for `CC(C)Nc1ccc(N2CCN(C(=O)c3ccc4[nH]ccc4c3)CC2)nc1`, in assay [1], the inhibition is 0%.

The compound `CC(C)Nc1cc(C(F)(F)F)ccc1N1CCN(C(=O)c2cc3ccccc3[nH]2)CC1` gave a CC50 in assay [2] above 10 µM. For the same compound, the EC50 in assay [3] was around 1 µM. The inhibition in assay [1] is 22%.

In the case of `CCOc1ccccc1N1CCN(C(=O)c2cc3ccccc3[nH]2)CC1`, in assay [2], the 50% cytotoxic concentration (CC50) was below 10 µM. Also, the EC50 in assay [3] is above 1 µM. Further, in assay [1], the inhibition was 76%.

Compound `CC(C)(C)C(=O)c1cccnc1N1CCN(C(=O)c2cc3ccccc3[nH]2)CC1` came in with an inhibition in assay [1] of 58%.

In turn, `Nc1cccnc1N1CCN(C(=O)c2cc3ccccc3[nH]2)CC1` returned a CC50 in assay [2] above 100 µM. Also, the EC50 in assay [3] is above 10 µM. For the same compound, the inhibition in assay [1] is 20%.

For `O=C(c1cc2ccccc2[nH]1)N1CCN(c2ncccc2NCC2CC2)CC1`, in assay [2], the half-maximal cytotoxic concentration (CC50) is above 100 µM. For the same compound, the EC50 in assay [3] turned out to be 0.01 µM. Besides, in assay [1], the inhibition was found to be 71%.

Compound `CCNc1cccnc1N1CCN(C(=O)c2cccc3cc[nH]c23)CC1` had a CC50 in assay [2] above 100 µM. For the same compound, the EC50 in assay [3] came out at 1 µM. For the same compound, the inhibition in assay [1] amounted to 87%.

With `COc1c(C)cc(CN2CCN(c3ncccc3NC(C)C)CC2)cc1C`, the CC50 in assay [2] was around 10 µM. Also, the EC50 in assay [3] was 1 µM. The same compound returned an inhibition in assay [1] of 84%.

As for `COc1c(C)cc(C(=O)N2CCN(c3ccccn3)CC2)cc1C`, in assay [2], the CC50 was above 100 µM. Besides, the EC50 in assay [3] is above 10 µM. The compound also showed an inhibition in assay [1] of 5%.

Take `CCNc1cccnc1N1CCN(C(=O)c2cc3c(C)c(OC)c(C)c(C)c3[nH]2)CC1`: the half-maximal cytotoxic concentration (CC50) in assay [2] was above 10 µM. Moreover, the EC50 in assay [3] is above 10 µM. The inhibition in assay [1] stood at 63%.

As for `CC(C)NCc1cccnc1N1CCN(C(=O)c2cc3ccccc3[nH]2)CC1`, the inhibition in assay [1] was 0%.

The compound `CNc1cccnc1N1CCN(C(=O)c2cc3ccccc3[nH]2)CC1` displayed a cytotoxic concentration (CC50) in assay [2] above 10 µM. Moreover, in assay [3], the EC50 is around 1 µM. The inhibition in assay [1] was 85%.

`COc1c(C)cc(CN2CCN(c3ncccn3)CC2)cc1C` displayed an inhibition in assay [1] of 0%.

In turn, `CC(C)(C)NC(=O)c1cccnc1N1CCN(C(=O)c2cc3ccccc3[nH]2)CC1` came in with an inhibition in assay [1] of 50%.

Turning to `CCC(C)Nc1cccnc1N1CCN(C(=O)c2cc3ccccc3[nH]2)CC1` (centres undefined), in assay [2], the CC50 is above 10 µM. Also, the EC50 in assay [3] came out at 0.01 µM. For the same compound, in assay [1], the inhibition is 95%.

As for `CC(C)Nc1ccccc1N1CCN(C(=O)c2cc3ccccc3[nH]2)CC1`, in assay [1], the inhibition was 87%.

`CCNc1cccnc1N1CCN(C(=O)c2cccs2)CC1` came in with a CC50 in assay [2] above 100 µM. The EC50 in assay [3] was around 10 µM. In assay [1], this compound gave an inhibition of 60%.

In the case of `CNC(=O)c1cccnc1N1CCN(C(=O)c2cc3ccccc3[nH]2)CC1`, the inhibition in assay [1] came out at 0%.

Turning to `CCNc1cccnc1N1CCN(Cc2cc3ccccc3[nH]2)CC1`, the EC50 in assay [3] came out at 1 µM. The compound also had an inhibition in assay [1] of 64%.

As for `CCN(CC)c1cccnc1N1CCN(C(=O)c2cc3ccccc3[nH]2)CC1`, the half-maximal cytotoxic concentration (CC50) in assay [2] was above 10 µM. Besides, the EC50 in assay [3] turned out to be 1 µM. The inhibition in assay [1] is 69%.

As to `CCOc1ccccc1N1CCN(Cc2cc(C)c(OC)c(C)c2)CC1`, in assay [1], the inhibition is 0%.

In assay [1], `CCCNc1cccnc1N1CCN(Cc2cc(C)c(OC)c(C)c2)CC1` displayed an inhibition of 60%.

In assay [1], `CC(C)Nc1cnnc(N2CCN(C(=O)c3ccc4[nH]ccc4c3)CC2)c1` came in with an inhibition of 39%.

Regarding `CCNc1cccnc1N1CCN(C(=O)c2cc3ccccc3s2)CC1`, in assay [2], the CC50 is around 100 µM. The EC50 in assay [3] came out at 10 µM. The inhibition in assay [1] worked out at 50%.

Turning to `CCN(C(C)=O)c1cccnc1N1CCN(C(=O)c2cc3ccccc3[nH]2)CC1`, the inhibition in assay [1] came out at 8%.

Regarding `CCNc1cccnc1N1CCN(C(=O)c2cc(C)c(OC)c(C)c2)CC1`, the CC50 in assay [2] is above 100 µM. The EC50 in assay [3] was 1 µM. Besides, the inhibition in assay [1] was 69%.

In assay [1], `CC(=O)c1cccnc1N1CCN(C(=O)c2cc3ccccc3[nH]2)CC1` gave an inhibition of 30%.

`CCNc1cccnc1N1CCN(C(=O)c2c[nH]c3ccccc23)CC1` showed an inhibition in assay [1] of 22%.

In assay [2], `CCC(CC)Nc1cccnc1N1CCN(C(=O)c2cc3ccccc3[nH]2)CC1` registered a CC50 above 10 µM. The EC50 in assay [3] was 0.1 µM. In assay [1], the inhibition amounted to 82%.

On to `CCNc1cccnc1N1CCN(C(=O)c2cc3ccccc3o2)CC1`, for which, in assay [2], the CC50 was above 10 µM. Further, the EC50 in assay [3] is 10 µM. Also, in assay [1], the inhibition came out at 37%.

For `CCNc1cccnc1N1CCN(C(=O)c2nc3ccccc3s2)CC1`, in assay [1], the inhibition stood at 0%.

For `CCNc1cccnc1N1CCN(C(=O)c2nc3ccccc3[nH]2)CC1`, the CC50 in assay [2] is above 10 µM. Besides, the EC50 in assay [3] turned out to be 10 µM. This compound also registered an inhibition in assay [1] of 69%.

`CCC(=O)c1cccnc1N1CCN(C(=O)c2cc3ccccc3[nH]2)CC1` came in with an inhibition in assay [1] of 40%.

Compound `N#Cc1ccccc1N1CCN(C(=O)c2cc3ccccc3[nH]2)CC1` had an inhibition in assay [1] of 0%.

In assay [2], `CC(C)Nc1cc(F)ccc1N1CCN(C(=O)c2cc3ccccc3[nH]2)CC1` came in with a 50% cytotoxic concentration (CC50) above 10 µM. Further, the EC50 in assay [3] came out at 0.1 µM. Also, the inhibition in assay [1] was 83%.

Consider `CCNc1cccnc1N1CCN(C(=O)c2cnccn2)CC1`, for which the inhibition in assay [1] stood at 0%.

For the compound `N#Cc1cccnc1N1CCN(C(=O)c2cc3ccccc3[nH]2)CC1`, the inhibition in assay [1] worked out at 5%.

Compound `CCOC(=O)c1cccnc1N1CCN(C(=O)c2cc3ccccc3[nH]2)CC1` displayed an inhibition in assay [1] of 68%.

Compound `CC(=O)Nc1cccnc1N1CCN(C(=O)c2cc3ccccc3[nH]2)CC1` returned a half-maximal cytotoxic concentration (CC50) in assay [2] above 100 µM. In assay [3], the EC50 was above 10 µM. In assay [1], the inhibition turned out to be 0%.

As for `CCCNc1cccnc1N1CCN(C(=O)c2cc3ccccc3[nH]2)CC1`, the CC50 in assay [2] was above 100 µM. Also, the EC50 in assay [3] was 0.1 µM. The inhibition in assay [1] was found to be 64%.

Compound `COc1c(C)cc(CN2CCN(c3ccccn3)CC2)cc1C` had a CC50 in assay [2] above 100 µM. Besides, in assay [3], the EC50 was above 10 µM. The compound also registered an inhibition in assay [1] of 0%.

For `CCNc1cccnc1N1CCN(C(=O)c2ccco2)CC1`, the CC50 in assay [2] is above 100 µM. Besides, the EC50 in assay [3] was above 10 µM. Further, the inhibition in assay [1] came to 39%.

Turning to `CCNc1cccnc1N1CCN(C(=O)c2ccc3[nH]ccc3c2)CC1`, in assay [2], the cytotoxic concentration (CC50) was above 100 µM. Besides, the EC50 in assay [3] is around 10 µM. The same compound showed an inhibition in assay [1] of 45%.

For `CCNc1cccc(N2CCN(C(=O)c3ccc4[nH]ccc4c3)CC2)n1`, the inhibition in assay [1] came out at 0%.

Compound `COC(=O)c1cccnc1N1CCN(C(=O)c2cc3ccccc3[nH]2)CC1` displayed an inhibition in assay [1] of 82%.

In assay [1], `CCNc1cccnc1N1CCN(C(=O)c2cccc3[nH]ccc23)CC1` returned an inhibition of 28%.

In turn, `COc1c(C)cc(C(=O)N2CCN(c3ncccc3NC(C)C)CC2)cc1C` showed a CC50 in assay [2] above 10 µM. Also, the EC50 in assay [3] worked out at 0.1 µM. The same compound came in with an inhibition in assay [1] of 78%.
